Laboratory results published in ChEMBL document CHEMBL1125725, “Potential antitumor agents. 61. Structure-activity relationships for in vivo colon 38 activity among disubstituted 9-oxo-9H-xanthene-4-acetic acids” (1991).

How the values were obtained:
MC-38 = experiment: Antitumor activity against the subcutaneously implanted C38 colon tumor in mice.; assay type: functional, Mus musculus; design: concentration or dose not given beside the values
Summary of the method: (§1)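 Colon 38 fragments were implanted sc in BDF1 mice and grown to 4-8 mm diameter. Each mouse then got a single ip dose of the sodium salt in water, with light excluded. Doses rose in 1.5-fold steps up to 750 mg/kg or the maximum tolerated dose. Tumors were removed 24 h later, formalin-fixed, and sections were stained with hematoxylin/eosin. Necrosis was scored: ++ >90%, + 50-90%, − <50%. Groups of five mice, with 2-3 independent determinations per dose.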

Mus musculus [1] = experiment: Minimum dose required when administered intraperitoneally in mice as the sodium salt in water in a single dose.; assay type: functional
Summary of the method: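 The minimum dose giving the cited necrosis level in sc colon 38 tumors (4-8 mm) in BDF1 mice. It was taken from a full dose profile at 1.5-fold intervals, given as a single ip dose of the sodium salt in water. The ceiling was 750 mg/kg or the maximum tolerated dose, defined as the highest dose causing no deaths in 24 h. Tumor histology was read at 24 h.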

Mus musculus [2] = experiment: Compound was evaluated in vivo, for antitumor activity, against the subcutaneously implanted C38 colon tumor in mice; 50-90%; assay type: functional; summary of the method: as §1
Mus musculus [3] = experiment: Compound was evaluated in vivo, for antitumor activity, against the subcutaneously implanted C38 colon tumor in mice; 50-90%

| Compound | Activity (MC-38) | minimum dose giving tumor necrosis (Mus musculus [1]) | Activity (Mus musculus [2]) | Activity (Mus musculus [3]) |
| --- | --- | --- | --- | --- |
| O=C(O)Cc1cccc2c(=O)c3cccc(Cl)c3oc12 | 90% | 150 mg/kg | – | – |
| O=C(O)Cc1cccc2c(=O)c3ccccc3oc12 | >90% | 220 mg/kg | – | – |
| Cc1cccc2c(=O)c3cccc(CC(=O)O)c3oc12 | >90% | 30 mg/kg | – | – |
| Cc1c(N(C)C)ccc2c(=O)c3cccc(CC(=O)O)c3oc12 | – | 45 mg/kg | – | – |
| O=C(O)Cc1cccc2c(=O)c3ccc4c(c3oc12)CCC4 | >90% | 45 mg/kg | – | – |
| Cc1cccc2c(=O)c3c(C)ccc(CC(=O)O)c3oc12 | >90% | 65 mg/kg | – | – |
| Cc1c(Br)ccc2c(=O)c3cccc(CC(=O)O)c3oc12 | >90% | 45 mg/kg | – | – |
| O=C(O)Cc1cccc2c(=O)c3ccc4ccccc4c3oc12 | >90% | 65 mg/kg | – | – |
| Cc1cc(CC(=O)O)c2oc3c(C)cccc3c(=O)c2c1 | >90% | 220 mg/kg | – | – |
| COc1ccc2c(=O)c3cccc(CC(=O)O)c3oc2c1C | >90% | 30 mg/kg | – | – |
| Cc1c(Cl)ccc2c(=O)c3cccc(CC(=O)O)c3oc12 | >90% | 30 mg/kg | – | – |
| O=C(O)Cc1cccc2c(=O)c3cc4ccccc4cc3oc12 | – | 330 mg/kg | 50% | – |
| Cc1c(F)ccc2c(=O)c3cccc(CC(=O)O)c3oc12 | >90% | 45 mg/kg | – | – |
| Cc1ccc2c(=O)c3cccc(CC(=O)O)c3oc2c1Cl | >90% | 100 mg/kg | – | – |
| O=C(O)Cc1cccc2c(=O)c3ccc(Cl)c(Cl)c3oc12 | – | 100 mg/kg | – | 50% |
| Cc1ccc2c(=O)c3cccc(C)c3oc2c1CC(=O)O | >90% | 45 mg/kg | – | – |
| O=C(O)Cc1cccc2c(=O)cc(-c3ccccc3)oc12 [MITOFLAXONE] | >90% | 330 mg/kg | – | – |
| Cc1ccc2c(=O)c3cccc(CC(=O)O)c3oc2c1C [VADIMEZAN] | >90% | 30 mg/kg | – | – |
